Assay results as given in ChEMBL document CHEMBL1147196, “Chemotherapy of leishmaniasis. Part V: Synthesis and in vitro bioevaluation of novel pyridinone derivatives” (Eur J Med Chem, 2007).
≈ marks a conversion by molar mass, not a printed value. Calls of active or inactive are those of the source. The calls are words filed in the database; no cut-off is given here.

Columns and labels:
Leishmania donovani [1] = experiment: Antipromastigote activity against Leishmania donovani MHOM IN/Dd8 assessed as luciferase activity after 72 hrs; format: functional, organism-based; details: for IC50 / IC90: MHOM IN/Dd8, 72 h
In short: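 Firefly-luciferase-transfected promastigotes kept in medium 199 + 10% FCS, penicillin/streptomycin, G418 selection. Late-log cells seeded 5 × 10^5/well, 72 h with serial dilutions (2.5–50 mg/ml as printed) in DMSO; DMSO dilution controls. Aliquot mixed 1:1 with Steady-Glo, luminescence (RLU). % inhibition = (N−n)/N × 100 vs untreated control; IC50 by probit analysis.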

Leishmania donovani [2] = experiment: Antiamastigote activity against Leishmania donovani MHOM IN/Dd8 in mouse J-774A.1 cells by luciferase reporter gene assay after 72 hrs; format: functional, organism-based, J774.A1; details: for IC50: Leishmania donovani, MHOM IN/Dd8, J774.A1, 72 h
In short: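 J-774A.1 mouse macrophages seeded 5 × 10^4 cells/well in RPMI-1640 + 10% FCS, 37 °C, CO2; after 24 h infected with stationary-phase luciferase-expressing promastigotes (2.5 × 10^5/well). Test material added in fresh complete medium (2.5–50 mg/ml range as printed), 72 h, 37 °C. Medium removed, PBS plus Steady-Glo, luminescence read. Inhibition vs untreated control RLU; IC50 by probit analysis.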

SMILES | IC50 (Leishmania donovani [1]) | IC90 (Leishmania donovani [1]) | IC90 (Leishmania donovani [2]) | IC50 (Leishmania donovani [2]) | Activity (Leishmania donovani [1])
Cc1occc(=O)c1OCCCCCOc1c(C)occc1=O | 18.7 µg/mL (≈ 58.3 µM) | 122 µg/mL (≈ 382 µM) | 112.99 µg/mL (≈ 353 µM) | 12.9 µg/mL (≈ 40.2 µM) | 
Cc1cccc(-n2ccc(=O)c(OCCCCCOc3c(C)n(-c4cccc(C)c4C)ccc3=O)c2C)c1C | 7.37 µg/mL (≈ 14 µM) | 19.1 µg/mL (≈ 36.2 µM) | 42.3 µg/mL (≈ 80.3 µM) | 8.57 µg/mL (≈ 16.3 µM) | 
Cc1occc(=O)c1OCCCCCOc1c(C)n(-c2ccc(F)cc2)ccc1=O | 43.6 µg/mL (≈ 105 µM) | 856 µg/mL (≈ 2070 µM) |  |  | 
Cc1occc(=O)c1OCCCCCOc1c(C)n(C2CCCCC2)ccc1=O | 4.59 µg/mL (≈ 11.4 µM) | 10.7 µg/mL (≈ 26.6 µM) | 102.89 µg/mL (≈ 256 µM) | 24 µg/mL (≈ 59.8 µM) | 
Cc1cccc(C)c1-n1ccc(=O)c(OCCCCCOc2c(C)n(-c3c(C)cccc3C)ccc2=O)c1C | 6.91 µg/mL (≈ 13.1 µM) | 12.5 µg/mL (≈ 23.7 µM) | 48.43 µg/mL (≈ 92 µM) | 9.64 µg/mL (≈ 18.3 µM) | 
Cc1occc(=O)c1OCCCCCOc1c(C)n(-c2ccc([N+](=O)[O-])cc2)ccc1=O | 5.75 µg/mL (≈ 13.1 µM) | 20.2 µg/mL (≈ 45.9 µM) | 28.58 µg/mL (≈ 64.9 µM) | 6.15 µg/mL (≈ 14 µM) | 
COc1ccc(-n2ccc(=O)c(OCCCCCOc3c(C)n(-c4ccc(OC)cc4)ccc3=O)c2C)cc1 | 12.6 µg/mL (≈ 23.7 µM) | 43.8 µg/mL (≈ 82.5 µM) |  |  | 
COc1ccccc1-n1ccc(=O)c(OCCCCCOc2c(C)occc2=O)c1C | 4.04 µg/mL (≈ 9.5 µM) | 13.3 µg/mL (≈ 31.3 µM) | 38.08 µg/mL (≈ 89.5 µM) | 5.32 µg/mL (≈ 12.5 µM) | 
Cc1cccc(C)c1-n1ccc(=O)c(OCCCCCOc2c(C)occc2=O)c1C | 17.9 µg/mL (≈ 42.2 µM) | 57.9 µg/mL (≈ 137 µM) |  |  | 
Cc1c(OCCCCCOc2c(C)n(Cc3ccccc3)ccc2=O)c(=O)ccn1Cc1ccccc1 | 9.98 µg/mL (≈ 20 µM) | 29.3 µg/mL (≈ 58.7 µM) | 99.48 µg/mL (≈ 200 µM) | 13.2 µg/mL (≈ 26.4 µM) | 
Cc1c(OCCCCCOc2c(C)n(-c3ccc(F)cc3)ccc2=O)c(=O)ccn1-c1ccc(F)cc1 |  |  |  |  | inactive
Cc1occc(=O)c1OCCCCCOc1c(C)n(-c2ccc(Cl)cc2)ccc1=O | 15.7 µg/mL (≈ 36.5 µM) | 38.7 µg/mL (≈ 90.1 µM) |  |  | 
Cc1c(OCCCCCOc2c(C)n(-c3ccccc3)ccc2=O)c(=O)ccn1-c1ccccc1 | 22.7 µg/mL (≈ 48.2 µM) | 49.8 µg/mL (≈ 106 µM) |  |  | 
Cc1c(OCCCCCOc2c(C)n(C3CCCCC3)ccc2=O)c(=O)ccn1C1CCCCC1 | 4.57 µg/mL (≈ 9.47 µM) | 18.6 µg/mL (≈ 38.6 µM) | 62.23 µg/mL (≈ 129 µM) | 22.8 µg/mL (≈ 47.2 µM) | 
CCCCCCCCCCCCCCCCOP(=O)([O-])OCC[N+](C)(C)C [MILTEFOSINE] |  |  | 107.51 µg/mL (≈ 264 µM) | 33.9 µg/mL (≈ 83.2 µM) | 
Cc1occc(=O)c1OCCCCCOc1c(C)n(Cc2ccccc2)ccc1=O | 13.5 µg/mL (≈ 33.1 µM) | 47.9 µg/mL (≈ 117 µM) |  |  | 
N=C(N)c1ccc(OCCCCCOc2ccc(C(=N)N)cc2)cc1 [PENTAMIDINE] | 0.58 µg/mL (≈ 1.7 µM) | 0.88 µg/mL (≈ 2.58 µM) |  |  | 
C[C@@H]1[C@H](O)[C@@H](C)/C=C/C=C/C=C/C=C/C=C/C=C/C=C/[C@H](O[C@@H]2O[C@H](C)[C@@H](O)[C@H](N)[C@@H]2O)C[C@@H]2O[C@](O)(C[C@@H](O)C[C@@H](O)[C@H](O)CC[C@@H](O)C[C@@H](O)CC(=O)O[C@H]1C)C[C@H](O)[C@H]2C(=O)O [AMPHOTERICIN B] |  |  | 0.1571 µg/mL (≈ 0.17 µM) | 0.00646 µg/mL (≈ 0.00699 µM) | 
